A short description of test [1]: Inhibition of Protein Kinase A (PKA). In outline: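 PKA (1 μg/mL) phosphorylating histone IIa (1 mg/mL) with 10 μM ATP plus [γ32P]ATP, 5 mM MgCl2, 50 mM Tris pH 7.0, at 30 °C for 12 min. Stopped with 12% TCA with BSA carrier, reprecipitated. 32P incorporated into histone counted by scintillation; triplicate.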
The subject of a further test is P388. In words: Antiproliferative activity against P388 Murine Leukemia cells. Format: functional, cell-based. The following applies: Mus musculus.
Another test relates to Bacillus cereus. Briefly: Antimicrobial activity on Bacillus cereus. It counts as functional.
Test [2] addresses Protein kinase C alpha type (Homo sapiens, UniProt P17252). In words: Inhibition of Protein Kinase C(PKC). In outline:
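Procedure a: PKC (0.5 μg/mL) with histone IIIs (2.4 mg/mL), 10 μM ATP plus [γ32P]ATP, 10 mM MgCl2, 0.1 mM CaCl2, phosphatidylserine and diacylglycerol (10 mg/mL each), 50 mM Tris pH 7.5, at 30 °C for 12 min. TCA precipitation, histone-bound 32P counted by scintillation; triplicate.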

The subject of test [3] is DNA topoisomerase II (Bos taurus). In words: Inhibitory activity towards Topoisomerase 2 from calf thymus.
Test [4] deals with DNA topoisomerase I (Bos taurus). In words: Inhibitory activity towards Topoisomerase 1 from calf thymus.
For another test, the system named is B16. Briefly: Antiproliferative activity against B16 mouse melanoma cells. Format: functional, cell-based. In outline: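 B16 mouse melanoma cells (EMEM, 10% FCS, 37 °C, 5% CO2) plated at 200 cells/dish, adhered 20 h, then exposed 24 h to increasing drug concentrations. Drug medium removed, PBS wash, 12 days regrowth in fresh medium.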

In brackets after ≈: the same amount, converted by molar mass.

The term IC50 denotes the concentration that gives 50% inhibition. A lower IC50 goes with higher potency.

For the molecule `O=C1NC(O)c2c1c1c3ccccc3[nH]c1c1[nH]c3ccccc3c21` (stereo unspecified), the IC50 worked out at 34 µM in test [1] and 0.3 µM in the test on P388. Besides, the MIC in the test with Bacillus cereus stood at 6.25 µg/mL (≈ 19.1 µM).

`O=CNN1C(=O)c2c(c3c4ccccc4[nH]c3c3[nH]c4ccccc4c23)C1=O`: the IC50 in the test with P388 is 3.5 µM; in test [2] it was > 100 µM; in the test on B16 it was > 100 µM. Further, the results for the MIC (in test [3]; in test [4]; against Bacillus cereus) were > 10 µg/mL, 1 µg/mL (≈ 2.71 µM) and 50 µg/mL (≈ 136 µM), respectively.

Consider `O=CNN1C(=O)c2c(c3c4cccc(Cl)c4[nH]c3c3[nH]c4c(Cl)cccc4c23)C1=O`, for which the IC50 in the test with P388 was > 10 µM; in test [2], > 100 µM. The MIC in the test on Bacillus cereus is > 50 µg/mL.

For the molecule `COC1C(CO)OC(n2c3ccccc3c3c4c(c5c6ccccc6[nH]c5c32)C(=O)N(NC=O)C4=O)C(O)C1O` (stereo unspecified), the 50% inhibitory concentration (IC50) in the test with P388 was 0.3 µM; in test [2], > 100 µM. The MIC in test [3] is > 10 µg/mL; in test [4] it was 0.1 µg/mL (≈ 0.184 µM); with Bacillus cereus it was 25 µg/mL (≈ 45.9 µM).

As to `NN1C(=O)c2c(c3c4ccccc4[nH]c3c3[nH]c4ccccc4c23)C1=O`, the IC50 in test [1] is 44.6 µM; with P388, > 10 µM; in test [2], 43.5 µM; in the test with B16 it was > 250 µM. Besides, the MIC in the test with Bacillus cereus is > 50 µg/mL.

Regarding `O=C1c2c(c3c4ccccc4[nH]c3c3[nH]c4ccccc4c23)C(=O)N1CCO`, the half-inhibitory concentration (IC50) is 7 µM with P388, > 100 µM in test [2] and > 150 µM in the test on B16. In addition, the MIC in test [3] is > 10 µg/mL; in test [4] it was > 10 µg/mL; against Bacillus cereus, > 50 µg/mL.

In the case of `COC1C(CO)OC(n2c3ccccc3c3c4c(c5c6ccccc6[nH]c5c32)C(=O)N(N)C4=O)C(O)C1O` (stereo unspecified), the IC50 was 0.3 µM in the test on P388, > 100 µM in test [2] and 4.1 µM with B16. Moreover, the MIC is > 10 µg/mL in test [3], 0.1 µg/mL (≈ 0.194 µM) in test [4] and 50 µg/mL (≈ 96.8 µM) with Bacillus cereus.

In the case of `COC1C(CO)OC(n2c3c(Cl)cccc3c3c4c(c5c6cccc(Cl)c6[nH]c5c32)C(=O)N(N)C4=O)C(O)C1O` (stereo unspecified), the IC50 was 0.1 µM in the test on P388, > 100 µM in test [2] and 0.3 µM in the test on B16. The MIC in test [3] is > 10 µg/mL; in test [4] it was 0.1 µg/mL (≈ 0.171 µM); with Bacillus cereus it was 0.8 µg/mL (≈ 1.37 µM).

Consider `NN1C(=O)c2c(c3c4cccc(Cl)c4[nH]c3c3[nH]c4c(Cl)cccc4c23)C1=O`, for which the figures for the half-inhibitory concentration (IC50) (in the test with P388; in test [2]; in the test with B16) were > 10 µM, > 100 µM and 17 µM, respectively. Moreover, the MIC in test [3] and in test [4] was > 10 µg/mL each time.

Regarding `O=C1NC(=O)c2c1c1c3ccccc3[nH]c1c1[nH]c3ccccc3c21` [STAUROSPORINE AGLYCON], the values for the IC50 (in test [1]; with P388; in the test with B16) were 60 µM, 4 µM and > 100 µM, respectively. Also, the MIC in the test with Bacillus cereus was > 50 µg/mL.

With `COC1C(CO)OC(n2c3c(Cl)cccc3c3c4c(c5c6cccc(Cl)c6[nH]c5c32)C(=O)N(NC=O)C4=O)C(O)C1O` (stereo unspecified), the figures for the IC50 (with P388; in test [2]) were 0.3 µM and > 100 µM, respectively. Besides, the MIC in test [3] was > 10 µg/mL; in test [4], 1 µg/mL (≈ 1.63 µM); against Bacillus cereus, 3.1 µg/mL (≈ 5.05 µM).

With `COC1C(CO)OC(n2c3c(Cl)cccc3c3c4c(c5c6cccc(Cl)c6[nH]c5c32)C(=O)N(O)C4=O)C(O)C1O` (stereo unspecified), the IC50 in the test with P388 amounted to 0.5 µM; in test [2], 68 µM; in the test with B16, 0.7 µM. Further, the results for the MIC (in test [3]; in test [4]; in the test with Bacillus cereus) were > 10 µg/mL, 0.3 µg/mL (≈ 0.512 µM) and 3.1 µg/mL (≈ 5.29 µM), respectively.

With `COC1C(CO)OC(n2c3ccccc3c3c4c(c5c6ccccc6[nH]c5c32)C(=O)N(O)C4=O)C(O)C1O` (stereo unspecified), the IC50 in the test on P388 worked out at 3 µM; in test [2] it was 40 µM; with B16, 5.8 µM. Besides, the results for the MIC (in test [3]; in test [4]; in the test with Bacillus cereus) were > 10 µg/mL, 0.1 µg/mL (≈ 0.193 µM) and 25 µg/mL (≈ 48.3 µM), respectively.

`COC1C(CO)OC(n2c3ccccc3c3c4c(c5c6ccccc6[nH]c5c32)CNC4=O)C(O)C1O` (stereo unspecified): the IC50 was 3 µM in the test with P388 and 3.7 µM in test [2]. Moreover, the MIC in test [3] is > 10 µg/mL; in test [4], 0.01 µg/mL (≈ 0.0205 µM); against Bacillus cereus it was 12.5 µg/mL (≈ 25.6 µM).

The values are drawn from ChEMBL document CHEMBL1129573, “Structure-activity relationships in a series of substituted indolocarbazoles: topoisomerase I and protein kinase C inhibition and antitumoral and antimicrobial properties” (J Med Chem, 1996).
